Source: ChEMBL document CHEMBL1143636, “A series of bisaryl imidazolidin-2-ones has shown to be selective and orally active 5-HT2C receptor antagonists” (Bioorg Med Chem Lett, 2005)
Calls of active or inactive are those of the source. The rule behind the calls is not given here.

Key:
[1] = molecular target: 5-hydroxytryptamine receptor 2B (Homo sapiens, UniProt P41595); experiment: Binding affinity for human 5-hydroxytryptamine 2B receptor expressed in HEK 293 cells using [3H]5-HT; assay type: cell-based, HEK293
[2] = molecular target: 5-hydroxytryptamine receptor 2A (Homo sapiens, UniProt P28223); experiment: Binding affinity for human 5-hydroxytryptamine 2A receptor expressed in HEK 293 cells using [3H]ketanserin; assay type: cell-based, HEK293
[3] = system: Rattus norvegicus; experiment: Percentage reversal at 10 mg/kg po of mCPP (7 mg/kg i.p.) induced hypolocomotion; assay type: functional
How it was run: (§1)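 Rats were given the test compound orally at 10 mg/kg. mCPP, a 5-HT2C agonist, was given at 7 mg/kg ip 20 min before testing to induce hypolocomotion. The read-out was the percentage reversal of mCPP-induced hypolocomotion.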

[4] = molecular target: T1, 5-hydroxytryptamine receptor 2C (Homo sapiens, UniProt P28335); experiment: Binding affinity for human 5-hydroxytryptamine 2C receptor expressed in HEK 293 cells using [3H]mesulergine; assay type: cell-based, HEK293
T1 sequence (P28335 whole entry): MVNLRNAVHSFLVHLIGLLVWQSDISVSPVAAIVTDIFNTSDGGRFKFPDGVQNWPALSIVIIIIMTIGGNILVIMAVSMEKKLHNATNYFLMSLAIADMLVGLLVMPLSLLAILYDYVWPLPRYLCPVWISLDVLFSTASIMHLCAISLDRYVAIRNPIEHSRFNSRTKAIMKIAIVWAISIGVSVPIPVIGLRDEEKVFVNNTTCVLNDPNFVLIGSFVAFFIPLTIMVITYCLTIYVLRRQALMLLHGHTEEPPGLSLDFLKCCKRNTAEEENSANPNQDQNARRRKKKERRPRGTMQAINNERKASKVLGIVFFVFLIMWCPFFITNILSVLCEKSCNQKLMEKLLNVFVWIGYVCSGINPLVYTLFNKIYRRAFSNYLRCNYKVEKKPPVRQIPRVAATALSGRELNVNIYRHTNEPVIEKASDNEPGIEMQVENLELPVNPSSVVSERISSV

[5] = In vivo clearance in rat was determined; assay type: ADME, organism-based
[6] = system: Rattus norvegicus; experiment: Percentage reversal at 10 mg/kg po of mCPP (7 mg/kg i.p.) induced hypolocomotion; in active; assay type: functional, organism-based; design: dose 10 mg/kg; how it was run: as §1
[7] = system: Rattus norvegicus; experiment: Percentage reversal at 10 mg/kg po of mCPP (7 mg/kg i.p.) induced hypolocomotion; IA = in active; assay type: functional, organism-based; design: dose 10 mg/kg; how it was run: as §1
[8] = system: Rattus norvegicus; experiment: Dose of compound required to reverse mCPP (7 mg/kg i.p.) induced hypolocomotion by 50%; assay type: functional
How it was run: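 In rats, hypolocomotion was induced with the 5-HT2C agonist mCPP at 7 mg/kg ip, given 30 min pretest. The value is the compound dose that reversed the mCPP-induced hypolocomotion by 50%.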

Sequence of 5-hydroxytryptamine receptor 2B (P41595 whole entry): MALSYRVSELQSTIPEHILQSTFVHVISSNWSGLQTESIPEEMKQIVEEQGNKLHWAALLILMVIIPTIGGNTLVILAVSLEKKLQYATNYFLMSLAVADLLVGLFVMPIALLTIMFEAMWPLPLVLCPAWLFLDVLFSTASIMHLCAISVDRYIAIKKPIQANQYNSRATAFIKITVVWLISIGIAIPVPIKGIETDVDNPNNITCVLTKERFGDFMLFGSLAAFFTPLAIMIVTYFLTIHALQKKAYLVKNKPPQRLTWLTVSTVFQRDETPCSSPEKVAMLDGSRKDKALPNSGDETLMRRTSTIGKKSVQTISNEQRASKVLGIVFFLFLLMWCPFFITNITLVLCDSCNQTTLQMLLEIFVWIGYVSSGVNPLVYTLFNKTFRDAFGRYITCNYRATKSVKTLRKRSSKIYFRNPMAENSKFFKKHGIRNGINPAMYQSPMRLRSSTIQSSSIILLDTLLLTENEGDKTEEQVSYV
Sequence of 5-hydroxytryptamine receptor 2A (P28223 whole entry): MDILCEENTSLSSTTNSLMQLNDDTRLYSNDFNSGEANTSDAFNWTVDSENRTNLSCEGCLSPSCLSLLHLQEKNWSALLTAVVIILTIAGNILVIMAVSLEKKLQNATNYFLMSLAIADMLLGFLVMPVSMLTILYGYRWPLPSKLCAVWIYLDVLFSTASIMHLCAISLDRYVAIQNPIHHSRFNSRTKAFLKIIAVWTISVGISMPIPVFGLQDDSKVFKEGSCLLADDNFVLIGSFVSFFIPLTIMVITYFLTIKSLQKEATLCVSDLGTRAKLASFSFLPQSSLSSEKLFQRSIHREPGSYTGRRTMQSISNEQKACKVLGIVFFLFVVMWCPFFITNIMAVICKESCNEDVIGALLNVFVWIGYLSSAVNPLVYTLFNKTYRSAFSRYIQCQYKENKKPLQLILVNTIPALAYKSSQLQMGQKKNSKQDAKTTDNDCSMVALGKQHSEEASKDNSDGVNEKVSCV

| Ki [1] | Ki [2] | Ki [4] | clearance [5] | Structure (SMILES) | Reversal [3] | Reversal [6] | Reversal [7] | ID50 [8] |
| --- | --- | --- | --- | --- | --- | --- | --- | --- |
| 316 nM | > 5010 nM | 3.16 nM | – | COc1ccc(N2CCN(c3ccc(Cl)c(Cl)c3)C2=O)cc1OCCN1CCOCC1 | 7% | – | – | – |
| > 7940 nM | 3980 nM | 31.6 nM | – | COc1ccc(N2CCN(c3ccccc3Cl)C2=O)cc1OCCN1CCCCC1 | – | – | – | – |
| 316 nM | 631 nM | 0.794 nM | 45 mL/min/kg | COc1ccc(N2CCN(c3ccc(Cl)c(Cl)c3)C2=O)cc1OCCN1CCCCC1 | 75% | – | – | – |
| > 7940 nM | > 10000 nM | 7.94 nM | – | COc1ccc(-n2ccn(-c3cc(F)cc(F)c3)c2=O)cc1OCCN1CCCCC1 | – | – | – | – |
| > 5010 nM | > 10000 nM | 1 nM | – | COc1ccc(N2CCN(c3cc(F)cc(F)c3)C2=O)cc1OCCN1CCCCC1 | 40% | – | – | – |
| 501 nM | 2000 nM | 1.58 nM | > 120 mL/min/kg | COc1ccc(N2CCN(c3cccc(F)c3)C2=O)cc1OCCN1CCCCC1 | 7% | – | – | – |
| 126 nM | 398 nM | 0.631 nM | – | COc1cc2c(cc1OCCN1CCCCC1)N(C(=O)/C=C/c1ccccc1Cl)CC2 | 71% | – | – | – |
| 158 nM | 1000 nM | 25.1 nM | – | O=C1N(c2ccc(OCCN3CCCCC3)nc2)CCN1c1ccc(Cl)c(Cl)c1 | – | – | – | – |
| 794 nM | > 6310 nM | 12.6 nM | > 120 mL/min/kg | COc1ccc(N2CCN(c3cccc(F)c3)C2=O)cc1OCCN1CCOCC1 | 10% | – | – | – |
| 126 nM | 3160 nM | 7.94 nM | – | COc1ccc(N2CCN(c3ccc(C)c(C(F)(F)F)c3)C2=O)cc1OCCN1CCOCC1 | – | inactive | – | – |
| 1260 nM | > 10000 nM | 1260 nM | – | COc1ccc(N2CCN(c3cccc(F)c3)C2=O)cc1OCCO | – | – | – | – |
| 1260 nM | 2510 nM | 1.26 nM | – | COc1ccc(N2CCN(c3ccccc3)C2=O)cc1OCCN1CCCCC1 | – | inactive | – | – |
| 1260 nM | 1580 nM | 10 nM | – | COc1ccc(N2CCN(c3cccc(Cl)c3Cl)C2=O)cc1OCCN1CCCCC1 | – | – | inactive | – |
| – | – | – | – | Cc1cc2c(cc1Cl)N(C(=O)Nc1ccc(Oc3cccnc3C)nc1)CC2 [SB-242084] | – | – | – | 2 mg/kg |
| 2000 nM | > 1000 nM | 6.31 nM | – | COc1ccc(-n2ccn(-c3cccc(F)c3)c2=O)cc1OCCN1CCCCC1 | – | inactive | – | – |
| > 6310 nM | > 10000 nM | 398 nM | – | O=C1N(c2ccc(OCc3ccccn3)nc2)CCN1c1ccc(Cl)c(Cl)c1 | – | – | – | – |
| – | – | – | – | Cc1cc2c(cc1C(F)(F)F)N(C(=O)Nc1ccc(OCc3ccccn3)nc1)CC2 | – | – | – | 1 mg/kg |
| 79.4 nM | 398 nM | 2 nM | – | COc1ccc(N2CCN(c3ccc(C)c(C(F)(F)F)c3)C2=O)cc1OCCN1CCCCC1 | – | inactive | – | – |
| > 6310 nM | > 10000 nM | 50.1 nM | – | COc1ccc(N2CC(=O)N(c3cccc(F)c3)C2=O)cc1OCCN1CCCCC1 | – | – | – | – |
| 1580 nM | 2510 nM | 3.98 nM | – | COc1ccc(N2CCN(c3cccc(F)c3)C2=O)cc1OCCN(C)C | 40% | – | – | – |
| – | – | – | – | Cc1cc2c(cc1C(F)(F)F)N(C(=O)Nc1ccc(Oc3cccnc3C)nc1)CC2 [SB-243213] | – | – | – | 0.7 mg/kg |
| – | 501 nM | 1.26 nM | – | COc1ccc(N2CCN(c3ccc(Cl)c(Cl)c3)C2=O)cc1OCCN(C)C | – | inactive | – | – |
